Test results reported in ChEMBL document CHEMBL1944546, “Structure-activity relationships of novel alkylides: 3-O-arylalkyl clarithromycin derivatives with improved antibacterial activities” (2012).
In brackets after ≈: the same amount, converted by molar mass.

Tests used:
Streptococcus pneumoniae [1] = experiment: Antibacterial activity against penicillin-susceptible, constitutive MLS-resistant Streptococcus pneumoniae PU 27 by broth microdilution method; type: functional
In short: (§1)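 MIC by broth microdilution following CLSI (2010) recommendations, using clinical isolates identified by 16S rDNA sequencing and labelled by genotype and phenotype. S. aureus ATCC 29213 and S. pneumoniae ATCC 49619 were run as control strains, and azithromycin, clarithromycin and 3-OH-clarithromycin were tested as reference agents.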

Streptococcus pneumoniae [2] = experiment: Antibacterial activity against efflux,penicillin-susceptible Streptococcus pneumoniae PU 09 by broth microdilution method; type: functional
In short: (§2)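 MIC read by broth microdilution following CLSI (2010) guidance. The clinical isolates were identified by 16S rDNA sequencing and labelled by genotype and phenotype. S. aureus ATCC 29213 and S. pneumoniae ATCC 49619 were the control strains. Azithromycin, clarithromycin and 3-OH-clarithromycin were run as reference compounds.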

Staphylococcus aureus [3] = experiment: Antibacterial activity against erythromycin-susceptible Staphylococcus aureus ATCC 29213 by broth microdilution method; type: functional; in short: as §2
[4] = tested on: Staphylococcus haemolyticus; experiment: Antibacterial activity against methicillin-resistant, coagulase-negative, constitutive MLS-resistant Staphylococcus haemolyticus PU 19 by broth microdilution method; type: functional; in short: as §1
Streptococcus pneumoniae [5] = experiment: Antibacterial activity against erythromycin-susceptible Streptococcus pneumoniae ATCC 49619 by broth microdilution method; type: functional; in short: as §2
Streptococcus pneumoniae [6] = experiment: Antibacterial activity against penicillin-, constitutive MLS-resistant Streptococcus pneumoniae PU 11 by broth microdilution method; type: functional; in short: as §1
Staphylococcus aureus [7] = experiment: Antibacterial activity against methicillin-, inducible MLS-resistant Staphylococcus aureus PU 32 by broth microdilution method
Staphylococcus aureus [8] = experiment: Antibacterial activity against methicillin-susceptible, inducible MLS-resistant Staphylococcus aureus PU 64 by broth microdilution method; type: functional; in short: as §1
[9] = tested on: Staphylococcus epidermidis; experiment: Antibacterial activity against methicillin-susceptible, inducible MLS-resistant Staphylococcus epidermidis E1 by broth microdilution method; type: functional; in short: as §1
[10] = tested on: Staphylococcus epidermidis; experiment: Antibacterial activity against methicillin-resistant, constitutive MLS-resistant Staphylococcus epidermidis E2 by broth microdilution method; type: functional; in short: as §1
[11] = tested on: Streptococcus dysgalactiae; experiment: Antibacterial activity against efflux, erythromycin-resistant Streptococcus dysgalactiae A 1 by broth microdilution method; type: functional; in short: as §1
Staphylococcus hominis = experiment: Antibacterial activity against methicillin-resistant, coagulase-negative, inducible MLS-resistant Staphylococcus hominis E3 by broth microdilution method; type: functional; in short: as §1
Staphylococcus aureus [12] = experiment: Antibacterial activity against methicillin-, constitutive MLS-resistant […] by broth microdilution method; type: functional; in short: as §1
Streptococcus pyogenes [13] = experiment: Antibacterial activity against constitutive MLS-resistant Streptococcus pyogenes A 2 by broth microdilution method; type: functional; in short: as §1
Streptococcus pyogenes [14] = experiment: Antibacterial activity against erythromycin-susceptible Streptococcus pyogenes A 3 by broth microdilution method; type: functional; in short: as §2

Compound	MIC (Streptococcus pneumoniae [1]) [µg/mL]	MIC (Streptococcus pneumoniae [2]) [µg/mL]	MIC (Staphylococcus aureus [3]) [µg/mL]	MIC [4] [µg/mL]	MIC (Streptococcus pneumoniae [5]) [µg/mL]	MIC (Streptococcus pneumoniae [6]) [µg/mL]	MIC (Staphylococcus aureus [7]) [µg/mL]	MIC (Staphylococcus aureus [8]) [µg/mL]	MIC [9] [µg/mL]	MIC [10] [µg/mL]	MIC [11] [µg/mL]	MIC (Staphylococcus hominis) [µg/mL]	MIC (Staphylococcus aureus [12]) [µg/mL]	MIC (Streptococcus pyogenes [13]) [µg/mL]	MIC (Streptococcus pyogenes [14]) [µg/mL]
CC[C@H]1OC(=O)[C@H](C)[C@@H](OC/C=C/c2cccnc2)[C@H](C)[C@@H](O[C@@H]2O[C@H](C)C[C@H](N(C)C)[C@H]2O)[C@](C)(OC)C[C@@H](C)/C(=N\OCc2ccccc2Cl)[C@H](C)[C@H]2OC(=O)O[C@@]21C	16 (≈ 18.3 µM)	8 (≈ 9.17 µM)	32 (≈ 36.7 µM)	32 (≈ 36.7 µM)	4 (≈ 4.58 µM)	16 (≈ 18.3 µM)	32 (≈ 36.7 µM)								
CC[C@H]1OC(=O)[C@H](C)[C@@H](OC/C=C/c2cncnc2)[C@H](C)[C@@H](O[C@@H]2O[C@H](C)C[C@H](N(C)C)[C@H]2O)[C@](C)(OC)C[C@@H](C)C(=O)[C@H](C)[C@@H](O)[C@]1(C)O	128 (≈ 181 µM)	16 (≈ 22.6 µM)	> 256	> 256	8 (≈ 11.3 µM)	128 (≈ 181 µM)	> 256	> 256	> 256	> 256	16 (≈ 22.6 µM)	> 256	> 256	> 256	8 (≈ 11.3 µM)
CC[C@H]1OC(=O)[C@H](C)[C@@H](OC/C=C/c2cncc3ccccc23)[C@H](C)[C@@H](O[C@@H]2O[C@H](C)C[C@H](N(C)C)[C@H]2O)[C@](C)(OC)C[C@@H](C)/C(=N\OCc2ccccc2Cl)[C@H](C)[C@H]2OC(=O)O[C@@]21C	32 (≈ 34.7 µM)	16 (≈ 17.3 µM)	64 (≈ 69.4 µM)	128 (≈ 139 µM)	16 (≈ 17.3 µM)	32 (≈ 34.7 µM)	256 (≈ 277 µM)								
CC[C@H]1OC(=O)[C@H](C)[C@@H](O[C@H]2C[C@@](C)(OC)[C@@H](O)[C@H](C)O2)[C@H](C)[C@@H](O[C@@H]2O[C@H](C)C[C@H](N(C)C)[C@H]2O)[C@](C)(O)C[C@@H](C)CN(C)[C@H](C)[C@@H](O)[C@]1(C)O [AZITHROMYCIN]	64 (≈ 85.4 µM)	8 (≈ 10.7 µM)	1 (≈ 1.34 µM)	> 256	0.25 (≈ 0.334 µM)	> 256	8 (≈ 10.7 µM)	8 (≈ 10.7 µM)	> 256	> 256	32 (≈ 42.7 µM)	> 256	> 256	> 256	0.125 (≈ 0.167 µM)
CC[C@H]1OC(=O)[C@H](C)[C@@H](OCC#Cc2cccnc2)[C@H](C)[C@@H](O[C@@H]2O[C@H](C)C[C@H](N(C)C)[C@H]2O)[C@](C)(OC)C[C@@H](C)/C(=N\OCc2ccccc2Cl)[C@H](C)[C@H]2OC(=O)O[C@@]21C			64 (≈ 73.5 µM)	64 (≈ 73.5 µM)	16 (≈ 18.4 µM)	32 (≈ 36.8 µM)	64 (≈ 73.5 µM)								
CC[C@H]1OC(=O)[C@H](C)[C@@H](O)[C@H](C)[C@@H](O[C@@H]2O[C@H](C)C[C@H](N(C)C)[C@H]2O)[C@](C)(OC)C[C@@H](C)C(=O)[C@H](C)[C@@H](O)[C@]1(C)O	128 (≈ 217 µM)	128 (≈ 217 µM)	> 256	> 256	64 (≈ 109 µM)	> 256	> 256								
CC[C@H]1OC(=O)[C@H](C)[C@@H](OCC#Cc2cncnc2)[C@H](C)[C@@H](O[C@@H]2O[C@H](C)C[C@H](N(C)C)[C@H]2O)[C@](C)(OC)C[C@@H](C)/C(=N\OCc2ccccc2Cl)[C@H](C)[C@H]2OC(=O)O[C@@]21C			32 (≈ 36.7 µM)	32 (≈ 36.7 µM)	16 (≈ 18.4 µM)	32 (≈ 36.7 µM)	32 (≈ 36.7 µM)								
C=CCO[C@H]1[C@H](C)[C@@H](O[C@@H]2O[C@H](C)C[C@H](N(C)C)[C@H]2O)[C@](C)(OC)C[C@@H](C)C(=O)N[C@H](C)[C@@H](O)[C@](C)(O)[C@@H](CC)OC(=O)[C@@H]1C	> 256	> 256	> 256	> 256	> 256	> 256	> 256								
C=CCO[C@H]1[C@H](C)[C@@H](O[C@@H]2O[C@H](C)C[C@H](N(C)C)[C@H]2O)[C@](C)(OC)C[C@@H](C)C(=O)[C@H](C)[C@@H](O)[C@](C)(O)[C@@H](CC)OC(=O)[C@@H]1C	128 (≈ 203 µM)	64 (≈ 102 µM)	> 256	> 256	32 (≈ 50.8 µM)	> 256	256 (≈ 406 µM)								
